High-throughput results from PubChem BioAssay.
The list is not random: actives were taken first. Their share in the collection is about 2.7%.
Yeast life ext = yeast lifespan extension | inhibition of the nicotinamide effect, % at 10 µM | 0.68% of 130,000 active | S. cerevisiae growth with nicotinamide, OD615; deaD strain in restrictive glucose medium;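 active means inhibition above a set limit, placed 3 SD over the median of all compounds, cut at about 26% in these data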;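 further: 0% = nicotinamide-treated wells and 100% = cells grown without nicotinamide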
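Test system – modified budding yeast, DeaD strain · Compound – single dose 10 µM compound, 0.25% DMSO · Times – culture preincubation 4 h, compound exposure 48 h, both 30 °C · Detection – optical density (absorbance) at 615 nm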
Yeast growth inh = reduces growth of yeast BB579 in restrictive medium | S. cerevisiae BB579 growth, OD615, 48 h | inhibition, % at 10 µM | 0.51% of 140,000 active;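 active means inhibition above a set limit, 3 SD over the mean compound inhibition, cut at about 44% in these data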
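Test system: DeaD yeast strain BB579 / Buffer or medium: restrictive glucose-based CSMM-D medium / Doses: single 10 µM dose / Schedule: 4 h cell preincubation, 48 h compound exposure, 30 °C humidified / Technique: culture absorbance at 615 nm / Controls: amphotericin B positive control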
RAM inhibit = inhibitors of the yeast RAM network | S. cerevisiae dse1pr::URA3 reporter, 5-FOA growth OD615, 2 d; analog-sensitive cbk1-as2 kinase mutant strain | 1.8% of 190,000 active | inhibition, % at 50 µM | AID 868;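 active means inhibition above a set limit, 3 SD over mean compound inhibition, cut at about 8.4% in these data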;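 further: 0% = DMSO-only wells with no growth and 100% = 10 µM 1-NA-PP1 full growth; inhibition rescues growth on 5-FOA so higher OD means more RAM inhibition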
Phagocytosis inh = blocks phagocytosis by macrophages; inhibition, % at 5 µM; J774A.1 macrophage IgG-bead phagocytosis, imaging; 0.07% of 110,000 active; AID 1029;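 active means inhibition above the mean of the plate negative controls plus 5 SD, cut at about 13% in these data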;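 further: phagocytic index as fraction of beads internalized from green versus red external bead signal; plate controls were DMSO negative control for no effect and cytochalasin-D positive control for full effect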
RAM 5-FOA = RAM network inhibitors in efflux-deficient yeast. shares compounds with RAM inhibit. S. cerevisiae efflux-deficient reporter strain, 5-FOA growth OD615, 2 days. max inhibition, %. 1,200 tested, under 10 active; call rule not given here;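 further: plate controls were vehicle for no effect and reference inhibitor for full effect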
Numbers without * were called inactive; x = no result given.

SMILES | Yeast life ext | Yeast growth inh | RAM inhibit | Phagocytosis inh | RAM 5-FOA
Cc1ccc(C(=O)n2nc(-c3ccccc3)nc2NCc2ccco2)cc1 | -11 | -17 | 13* | -1 | 3
Cc1ccc(S(=O)(=O)N2CCC(=O)N(C(COCc3cccc(C(F)(F)F)c3)C(C)C)CC2)cc1 (configuration not stated) | 2 | -23 | 13* | x | 2
C=CCSc1nnc(CCCCCN2C(=O)c3cccc4cccc(c34)C2=O)o1 | 8 | -47 | 16* | -9 | 1
Cc1cc(-c2ccccc2)nc(Oc2cccc(C(F)(F)F)c2)c1S(C)(=O)=O | -5 | -11 | 5 | -3 | x
O=C(OCc1csc(-c2ccccc2)n1)c1ccccc1O | x | x | 1 | x | x
COc1ccc(N=C2S/C(=C\c3cccs3)C(=O)N2CC(C)C)cc1 | 5 | -52 | 5 | -3 | x
COCCn1cnnc1SCC(=O)Nc1ccc(Br)cc1F | x | x | 2 | x | x
C=CCN1C(=O)C(Cc2ccc(C)cc2)S/C1=N/N=C/c1ccco1 (configuration not stated) | 4 | -40 | 14* | 0 | 2
CC(CNC(=O)c1cc(Cl)ccc1[N+](=O)[O-])NC(=O)c1cc(Cl)ccc1[N+](=O)[O-] (configuration not stated) | -22 | -28 | 5 | x | x
O=C(/C=C/c1ccc(-c2ccccc2[N+](=O)[O-])o1)c1ccc(Br)cc1 | -2 | -20 | 12* | -1 | 3
N#CC(Nc1ccccc1)c1ccccc1OCc1ccccc1 (configuration not stated) | 26 | -47 | 14* | 0 | 1
Cc1ccc(S(=O)(=O)c2nc(Nc3ccccc3)sc2Cl)cc1 | -7 | -29 | 13* | -7 | 2
CC(C)N=C(NS(=O)(=O)NC(=O)c1ccccc1)c1ccccc1 | x | x | 0 | x | x
COc1ccccc1N(CC(O)COc1ccc(C)cc1)S(=O)(=O)c1ccccc1 (configuration not stated) | 6 | -17 | 12* | -10 | 2
CC(C)(C)c1ccc(-c2cn(-c3ccc(Br)cc3)c3[n+]2CCCS3)cc1 | x | x | 0 | x | x
CCCCCCCCNC(=O)CC(NS(=O)(=O)c1ccc(NC(C)=O)cc1)C(C)C (configuration not stated) | 7 | -44 | 13* | 2 | 2
O=C(O)CC(NC(=O)C1c2ccccc2Oc2ccccc21)c1ccc(Cl)cc1 (configuration not stated) | -5 | -9 | 4 | -12 | x
COc1ccc(/C=C/C(=O)c2sc(-c3ccccc3)nc2C)cc1 | -4 | -50 | 13* | -1 | 1
CCCCc1ccc(/C=C2\C(=O)c3ccccc3C(O)=C2C(=O)OCC)cc1 | 18 | -55 | 14* | 0 | 8
CC1(C)C(C=C(Cl)Cl)C1C(=O)Nc1ccc([N+](=O)[O-])cc1 (configuration not stated) | -4 | 54* | 11* | -11 | 2
CCn1c(SCC(=O)Nc2nc(-c3ccccc3)cs2)nc2c1c(=O)n(C)c(=O)n2C | -1 | -24 | 4 | -9 | x
NC(=O)C1CCN(CC(=O)N2N=CCC2c2ccccc2)CC1 (configuration not stated) | x | x | 3 | x | x
Cc1cccc(OCCC(=O)Nc2ccc(C)c(S(=O)(=O)N3CCCCC3)c2)c1 | 5 | -38 | 16* | -3 | 2
Cc1ccc(CSc2nnc(-c3ccc4c(c3)OCO4)o2)cc1 | -5 | -28 | 15* | 1 | 2
CN(C)c1ccc(C2SCCN2C(=O)c2ccc([N+](=O)[O-])cc2)cc1 (configuration not stated) | -3 | -15 | 0 | x | x
SMILES | Yeast life ext | Yeast growth inh | RAM inhibit | Phagocytosis inh | RAM 5-FOA
O=C(CSc1nc2ccccc2s1)CSc1nc2ccccc2s1 | -11 | -43 | 14* | 2 | 4
O=C(COC(=O)C1(c2ccccc2F)CCCC1)Nc1ncc(C(F)(F)F)cc1Cl | 3 | -17 | 12* | -1 | 1
Cc1ccc(S(=O)(=O)c2c(C)cc(C)nc2Oc2cccc(C(F)(F)F)c2)cc1 | -8 | -49 | 14* | x | 3
O=C(NCCn1cc(SCc2ccc(F)cc2)c2ccccc21)c1c(F)cccc1F | 1 | 18 | 5 | x | x
CCCCN(CCCC)S(=O)(=O)c1ccc(NS(=O)(=O)c2ccc(NC(C)=O)cc2)cc1 | 4 | -65 | 17* | 1 | 2
Cc1cccc(N(C)C(=S)Oc2ccc3ccccc3c2)c1 | 9 | -59 | 12* | x | 3
CSc1ccc(Cl)c(C(=O)NCCOc2cc(C(C)C)ccc2C)c1 | -1 | -16 | 14* | -2 | 6
O=C(CSc1ccc(Cl)cc1)N1CCN(c2c(Cl)cccc2[N+](=O)[O-])CC1 | 3 | -33 | 17* | 3 | 3
Cc1ccc(NC(=O)Cc2ccc(Cl)c(Cl)c2)cc1S(=O)(=O)N(C)C | 6 | -44 | 12* | 5 | 3
CN1C(=O)CC(N2CCN(c3ccc(Cl)c(Cl)c3)CC2)C1=O (configuration not stated) | -9 | -41 | 0 | -1 | x
CCc1cccc(C)c1NC(=O)COC(=O)CNS(=O)(=O)/C=C/c1ccccc1 | 0 | -34 | 1 | -3 | x
CCOC(=O)c1c(N/N=C/c2ccncc2)n[nH]c1C | 3 | -27 | 1 | 0 | x
O=C(OCC#CCSc1nc2ccccc2o1)c1ccco1 | -11 | 8 | 1 | x | x
Nc1c(C(=O)NCCN2CCOCC2)c2nc3ccccc3nc2n1-c1ccccc1 | -11 | -8 | 0 | 4 | x
CCOCCCNC(=O)c1cc(=O)n(Cc2cccc(C)c2)c2ccccc12 | x | x | 12* | x | 1
CC(C)(C)C(=O)/C(=C\c1cccc([N+](=O)[O-])c1)n1cncn1 | x | -65 | -2 | x | x
CCOC(=O)C(=O)N(Nc1ccccc1C)c1ccccc1C | x | x | 1 | x | x
CCOC(=O)c1cc(C#N)c(Oc2ccccc2)nc1-c1ccccc1 | -2 | -6 | 12* | 1 | 6
Cc1ccc(S(=O)(=O)N2CCC(=O)N(C(COCc3cccc(Cl)c3)Cc3ccccc3)CC2)cc1 (configuration not stated) | 12 | -38 | 15* | x | 4
O=C(Nc1ccccc1C(=O)NC(Cc1ccccc1)C(=O)NC1CCCCC1)c1ccccc1 (configuration not stated) | -1 | -20 | 1 | -6 | x
O=C(NC12CC3CC(CC(C3)C1)C2)N(Cc1ccccc1)Cc1ccncc1 | x | x | 0 | x | x
CC1=C(C(=O)OCc2ccccc2)C(c2ccc(C(C)(C)C)cc2)NC(=O)N1CCCCCC(=O)O (configuration not stated) | 6 | -45 | 18* | x | 6
[2H]c1c([2H])c([2H])c(-c2nc(N3CCCCCC3)sc2C(=O)c2ccccc2)c([2H])c1[2H] | 3 | -22 | 13* | -2 | 3
CN(C)CC(C)(C)CNS(=O)(=O)CC12CCC(CC1=O)C2(C)C (configuration not stated) | -3 | -8 | 2 | -1 | x
CC(NC(N)=O)C(=O)Nc1ccc(Cl)c(S(=O)(=O)Nc2ccc(Br)cc2)c1 (configuration not stated) | x | x | 2 | x | x
SMILES | Yeast life ext | Yeast growth inh | RAM inhibit | Phagocytosis inh | RAM 5-FOA
Cc1ccc(Cn2ncc3c(N4CCOCC4)ncnc32)cc1 | -6 | -14 | 1 | -1 | x
COCc1nnc(NS(=O)(=O)c2ccc(Br)cc2)s1 | 0 | -21 | 1 | -2 | x
CC(C)COC(=O)/C(C#N)=C/c1cn(Cc2ccccc2)c2ccccc12 | 5 | -36 | 19* | x | 11
C(=N\Nc1nc2ccccc2[nH]1)/c1ccc2c(c1)OCO2 | x | x | 1 | x | x
CCCCc1ccc(NC2=NCC(=O)N2CCc2ccccc2)cc1 | x | x | 1 | x | x
COc1cccc(N/C(SCc2ccccc2F)=C(/C#N)C(=O)NCc2cccs2)c1 | 11 | -29 | 16* | -1 | 3
CCOc1cc(C2NN=C(c3ccccc3)S2)ccc1OCc1ccc(F)cc1 (configuration not stated) | -4 | -32 | 12* | x | 3
